From ChEMBL document CHEMBL1132451, “Evaluation and biological properties of reactive ligands for the mapping of the glycine site on the N-methyl-D-aspartate (NMDA) receptor” (J Med Chem, 1999) come the findings set out here.

Test [1] deals with Glutamate NMDA receptor; Grin1/Grin2b (Rattus norvegicus, UniProt P35439+Q00960). The test is described as follows: Antagonistic activity for suppression of membrane current response elicited by fixed concentration of glycine and glutamate in Xenopus oocyte expressing N-methyl-D-aspartate glutamate receptor 1/2B. The class given is functional. In a few lines:
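Xenopus oocytes expressing cloned NR1A/NR2B, superfused with frog's Ringer (10 mM HEPES, 115 mM NaCl, 0.9 mM CaCl2, 1 mM KCl, pH 7.2) containing 1 μM glycine plus 100 μM glutamate, with increasing antagonist. Washes of 4–6 min between stimulations. IC50 from five-point concentration-inhibition curves, sigmoidal fit, assuming competitive inhibition. Mean (SE) of ≥3 experiments.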

For test [2], the target named is Glutamate receptor ionotropic, NMDA 1 (Rattus norvegicus, UniProt P35439). The test can be described thus: Displacement of [3H]-5-7 dichlorokynurenic acid ([3H]- DCKA) from N-methyl-D-aspartate glutamate receptor glycine site of rat brain membrane homogenate. The class given is tissue-based. The procedure, abridged:
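Rat brain membranes kept at -80 °C, thawed, washed in HEPES-KOH 50 mM pH 7.5. About 0.1 mg protein incubated 30 min at 4 °C with 20 nM [3H]-DCKA and increasing probe; nonspecific binding with 1 mM glycine. Filtration, then scintillation counting. Logistic fit; Ki by Cheng-Prusoff (KD 35 nM). Mean (SE) of ≥3 experiments.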
(Displacement assays read how much labelled ligand stays bound in the presence of the test substance.)

SMILES strings stand for the structures. Some results are limits rather than exact numbers.

Glutamate NMDA receptor; Grin1/Grin2b, sequence (Q00960 whole entry, other chains not shown, the tested form may be a part): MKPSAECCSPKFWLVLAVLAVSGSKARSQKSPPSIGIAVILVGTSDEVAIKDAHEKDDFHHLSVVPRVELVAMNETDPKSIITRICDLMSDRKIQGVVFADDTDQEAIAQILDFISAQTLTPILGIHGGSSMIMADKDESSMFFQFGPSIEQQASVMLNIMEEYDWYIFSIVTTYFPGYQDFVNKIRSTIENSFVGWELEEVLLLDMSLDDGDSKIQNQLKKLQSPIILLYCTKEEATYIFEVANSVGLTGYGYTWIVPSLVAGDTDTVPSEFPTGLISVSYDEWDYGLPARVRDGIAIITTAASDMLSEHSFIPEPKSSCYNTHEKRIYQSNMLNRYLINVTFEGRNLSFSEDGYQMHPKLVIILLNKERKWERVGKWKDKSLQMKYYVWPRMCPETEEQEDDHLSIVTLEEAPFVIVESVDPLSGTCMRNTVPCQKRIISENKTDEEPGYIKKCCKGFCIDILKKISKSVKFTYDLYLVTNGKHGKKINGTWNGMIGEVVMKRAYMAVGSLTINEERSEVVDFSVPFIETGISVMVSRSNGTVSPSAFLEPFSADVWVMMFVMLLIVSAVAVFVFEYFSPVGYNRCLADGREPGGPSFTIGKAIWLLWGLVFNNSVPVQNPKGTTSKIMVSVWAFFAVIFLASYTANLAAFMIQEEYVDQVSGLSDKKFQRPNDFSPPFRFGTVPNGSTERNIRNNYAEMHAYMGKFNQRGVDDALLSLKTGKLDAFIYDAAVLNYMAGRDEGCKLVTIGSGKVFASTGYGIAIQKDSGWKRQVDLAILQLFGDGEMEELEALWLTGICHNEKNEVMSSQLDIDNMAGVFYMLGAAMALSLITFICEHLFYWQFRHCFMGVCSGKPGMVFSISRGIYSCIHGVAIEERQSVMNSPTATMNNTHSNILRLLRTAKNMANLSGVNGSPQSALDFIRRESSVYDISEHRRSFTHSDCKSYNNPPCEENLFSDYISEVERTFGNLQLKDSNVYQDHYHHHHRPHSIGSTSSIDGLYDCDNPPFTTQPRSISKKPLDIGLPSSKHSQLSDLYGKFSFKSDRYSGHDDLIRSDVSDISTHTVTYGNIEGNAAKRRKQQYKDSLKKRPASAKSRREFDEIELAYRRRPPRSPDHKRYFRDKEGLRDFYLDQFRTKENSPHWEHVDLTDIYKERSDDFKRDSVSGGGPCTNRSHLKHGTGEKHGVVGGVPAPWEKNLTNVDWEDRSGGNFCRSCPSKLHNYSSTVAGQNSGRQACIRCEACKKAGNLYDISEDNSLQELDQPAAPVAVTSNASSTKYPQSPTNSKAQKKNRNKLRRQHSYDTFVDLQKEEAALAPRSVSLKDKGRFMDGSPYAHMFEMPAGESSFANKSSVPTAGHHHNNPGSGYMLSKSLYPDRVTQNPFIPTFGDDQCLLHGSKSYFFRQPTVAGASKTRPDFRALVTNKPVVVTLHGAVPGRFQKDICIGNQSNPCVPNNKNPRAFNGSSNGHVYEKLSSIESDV

A word on the IC50: it is the concentration needed to halve the response being measured. As a reminder, the Ki is a dissociation constant, usually derived from enzyme kinetics or from competition with a known ligand. A higher Ki goes with a looser hold on the target. Take `O=C(CCl)Nc1c(-c2cccc(Oc3ccccc3)c2)c(=O)[nH]c2cc(Cl)ccc12`: the IC50 in test [1] was greater than 100000 nM. The Ki in test [2] worked out at 216 nM.
The like results for `O=C(Oc1c(-c2cccc(Oc3ccccc3)c2)c(=O)[nH]c2cc(Cl)ccc12)c1ccc(S(=O)(=O)F)cc1` were, in that order, 2410 nM and 24.2 nM.
On the same counts, the results for `O=C(CCl)Nc1ccc2c(O)c(-c3cccc(Oc4ccccc4)c3)c(=O)[nH]c2c1` are 38000 nM and 278 nM.
`O=C(CCl)Nc1cccc(-c2c(O)c3ccc(Cl)cc3[nH]c2=O)c1`: the IC50 in test [1] amounted to 155 nM. The molecule further registered a Ki in test [2] of 42 nM.
The like results for `O=C(CCl)Nc1cccc(Oc2cccc(-c3c(O)nc4cc(Cl)ccc4c3O)c2)c1` were, in that order, 39 nM and 13.8 nM.
As for `N#[N+]c1ccc2c(O)c(-c3cccc(Oc4ccccc4)c3)c(O)nc2c1`, the Ki in test [2] is greater than 1000 nM.
Regarding `O=c1[nH]c2cc(Cl)ccc2c(O)c1-c1cccc(N=C=S)c1`, the half-inhibitory concentration (IC50) in test [1] stood at 200 nM. In test [2], this molecule yielded a Ki of 47.6 nM.
The like results for `O=C(CCl)Nc1ccccc1Oc1cccc(-c2c(O)nc3cc(Cl)ccc3c2O)c1` were, in that order, 24 nM and 7.1 nM.
On the same counts, the results for `O=C(CCl)Nc1ccc2c(OC(=O)CCl)c(-c3cccc(Oc4ccccc4)c3)c(=O)[nH]c2c1` are 63000 nM and 427 nM.
The like results for `O=c1[nH]c2cc(Cl)ccc2c(O)c1-c1cccc(Oc2ccccc2)c1` were, in that order, 18 nM and 14 nM.
With `O=c1[nH]c2cc(Cl)ccc2c(O)c1-c1cccc(NCCS(=O)(=O)F)c1`, the IC50 in test [1] came to 335 nM. In test [2], this molecule showed a Ki of 24 nM.
Consider `O=c1[nH]c2cc(Cl)ccc2c(O)c1-c1cccc(Oc2ccccc2NCCS(=O)(=O)F)c1`, for which the IC50 in test [1] is 32 nM. In test [2], the affinity, expressed as Ki, was 26.8 nM.
The like results for `O=c1[nH]c2cc(N=C=S)ccc2c(O)c1-c1cccc(Oc2ccccc2)c1` were, in that order, 24000 nM and 64.3 nM.
